Measurements: ChEMBL document CHEMBL4619761, “Biosurfactants from Marine Cyanobacteria Collected in Sabah, Malaysia” (J Nat Prod, 2020)
The source made the active and inactive calls. The calls are words filed in the database; no cut-off is given here.

Key:
MCF7 = assay: Cytotoxicity against human MCF7 cells incubated for 72 hrs by MTT assay; type: functional, cell-based; details: MCF7, 72 h
[1] = Biosurfactant activity assessed as diameter of clear zone at 10 mg/ml by oil displacement assay; type: functional
In short: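 Oil displacement assay as an indirect measure of surface activity: sample tested at 10 mg/mL and the clear-zone diameter measured. SDS and pluronic F-68 were run at the same concentration for reference.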

[2] = Biosurfactant activity assessed as Critical micelle concentration of compound; type: physicochemical
[3] = Biosurfactant activity assessed as reduction in surface tension of aqueous solution at 10 to 1200 ug/ml by ring method; type: functional
In short: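 Surface tension of aqueous solutions (10−1200 μg/mL) measured by the ring method on a Du Noüy tensiometer with a platinum ring at 25 °C, in triplicate. The instrument was calibrated against pure H2O before each set. CMC was taken from the breakpoint of the surface tension versus log bulk concentration curve.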

Amphibalanus amphitrite = assay: Antifouling activity against Amphibalanus amphitrite at 0.88 ug/ml; type: functional, organism-based

SMILES	IC50 (MCF7) [µg/mL]	Activity [1] [mm]	CMC [2] [mM]	Activity [3]	further results
COC[C@@H](COC(C)=O)N(C)C(=O)CC/C=C/CCCC[C@H](Cl)CCCCCCCCCl	> 10	90			
CCCCCCCCCCCCCCC/C=C(\C)C(=O)N[C@@H](CO)COC			0.78	Active	Activity (Amphibalanus amphitrite): Active
CCCCCCCCCCCCOS(=O)(=O)[O-].[Na+]		84			
COC[C@@H](CO)N(C)C(=O)CC/C=C/CCCC[C@H](Cl)CCCCCCCCCl			0.34	Active	
CCCCCCCCC(Cl)CCCC/C=C/CCC(=O)N(C)[C@H](CO)COC (stereo not given in full)	> 10				
COC[C@@H](COC(C)=O)N(C)C(=O)CC/C=C/CCCCC(Cl)CCCCCCCC(Cl)Cl (stereo not given in full)	> 10				
